In ChEMBL document CHEMBL2375270, “Structure-based design, SAR analysis and antitumor activity of PI3K/mTOR dual inhibitors from 4-methylpyridopyrimidinone series” (Bioorg Med Chem Lett, 2013):

Key:
[1] = Permeability across dog RRCK cells; type: ADME, cell-based, Canis lupus familiaris, MDCKII-LE; settings: MDCK, read-out: permeability
[2] = Toxicity against nu/nu mouse; type: organism-based; settings: in vivo
How it was run: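 Tolerability assessed in mice bearing U87 xenografts during tumour growth inhibition studies. Groups received vehicle or 1, 3 or 10 mg/kg. Plasma free drug levels and AKT phosphorylation were sampled at 1 h and 24 h in the top-dose group.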

[3] = Volume of distribution at steady state in rat; type: ADME, organism-based; settings: in vivo, read-out: Vdss
[4] = Oral bioavailability in rat; type: ADME, organism-based; settings: in vivo
Plasma [5] = experiment: Drug metabolism in human plasma assessed as formation of 2-((trans)-4-(2-amino-6-(6-methoxypyridin-3-yl)-4-methyl-7-oxopyrido[2,3-d]pyrimidin-8(7H)-yl)cyclohexyloxy)acetic acid at 8 mg, po qd for 21 days by HPLC analysis; type: ADME, organism-based; settings: in vivo, 504 h
How it was run: (§1)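 Human plasma came from patients given 8 mg once daily in a clinical dose-escalation study. Metabolites were profiled from the total ion chromatogram. Peaks were assigned by retention time and molecular ion (m/z) against reference standards and parent drug.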

Plasma [6] = experiment: Drug metabolism in human plasma assessed as formation of glucuronide conjugate at 8 mg, po qd for 21 days by HPLC analysis; type: ADME, organism-based; settings: in vivo, 504 h; how it was run: as §1

SMILES	Papp [1] [×10⁻⁶ cm/s]	further results
COc1ncc(-c2cc3c(C)nc(N)nc3n([C@H]3CC[C@H](OCO)CC3)c2=O)cn1	21.3	
COc1ncc(-c2cc3c(C)nc(N)nc3n([C@H]3CC[C@H](OCC(N)=O)CC3)c2=O)cn1	29.8	
COc1ncc(-c2cc3c(C)nc(N)nc3n([C@H]3CC[C@@H](OCC(N)=O)CC3)c2=O)cn1	30.1	
Cc1nc(N)nc2c1cc(-c1cn[nH]c1)c(=O)n2[C@H]1CC[C@@H](OCC(N)=O)CC1	0.151	
COc1ncc(-c2cc3c(C)nc(N)nc3n([C@H]3CC[C@H](OCO)CC3)c2=O)cc1F		MTD [2]: 10 mg/kg; Vd [3]: 4.08 L/kg; bioavailability [4]: 79%
Cc1nc(N)nc2c1cc(-c1cnn(C)c1)c(=O)n2[C@H]1CC[C@@H](OCO)CC1	23.3	
Cc1nc(N)nc2c1cc(-c1cn[nH]c1)c(=O)n2[C@H]1CC[C@@H](OCO)CC1	12.6	
COc1ccc(-c2cc3c(C)nc(N)nc3n([C@H]3CC[C@H](OCC(=O)O)CC3)c2=O)cn1	0.295	
COc1ccc(-c2cc3c(C)nc(N)nc3n([C@H]3CC[C@H](OCCO)CC3)c2=O)cn1 [PF-04691502]		Drug metabolism (Plasma [5]): Active; Drug metabolism (Plasma [6]): Active

The next lines start with results.

Papp [1] [×10⁻⁶ cm/s]	SMILES	further results
9.02	Cc1nc(N)nc2c1cc(-c1cnc3ccccc3c1)c(=O)n2[C@H]1CC[C@H](OCC(N)=O)CC1	
26.2	COc1ncc(-c2cc3c(C)nc(N)nc3n([C@H]3CC[C@H](OCC(N)=O)CC3)c2=O)cc1F	
4.58	COc1ccc(-c2cc3c(C)nc(N)nc3n([C@H]3CC[C@H](OCC(N)=O)CC3)c2=O)cn1	
4.57	Cc1nc(N)nc2c1cc(-c1cnc3ccccc3c1)c(=O)n2[C@H]1CC[C@@H](OCC(N)=O)CC1	
26.2	COc1ncc(-c2cc3c(C)nc(N)nc3n([C@H]3CC[C@@H](OCC(N)=O)CC3)c2=O)cc1F	
30.3	COc1ccc(-c2cc3c(C)nc(N)nc3n([C@H]3CC[C@@H](OCC(N)=O)CC3)c2=O)cn1	
19.7	Cc1nc(N)nc2c1cc(-c1cnc3ccccc3c1)c(=O)n2[C@H]1CC[C@H](OCO)CC1	
41.6	Cc1nc(N)nc2c1cc(-c1cnc3ccccc3c1)c(=O)n2[C@H]1CC[C@@H](OCO)CC1	
